In brackets after ≈: the same amount, converted by molar mass. Activity calls are given as the source filed them. The calls are words filed in the database; no cut-off is given here.
How the values were obtained:
[1] = system: Escherichia coli; test: Antimicrobial activity against Escherichia coli NCIM 2065 after 24 hrs by serial dilution method; assay type: functional; conditions: NCIM 2065, 24 h
Method in brief: (§1)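 Broth dilution MIC in nutrient broth, run only for organisms found sensitive in disc diffusion. Compounds are two-fold serially diluted in 1 ml sterile broth per tube, spanning 3.9 to 1000. Inoculated tubes are incubated at 37 °C for 24 h.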

[2] = system: Rhodotorula mucilaginosa; test: Antimicrobial activity against Rhodotorula rubra NCIM 3174 at 1000 ug/disk after 72 hrs by disk diffusion method; assay type: functional; conditions: NCIM 3174, 72 h, read-out: DIZ
Method in brief: (§2)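 Fungal disc diffusion. 100 µl of suspension at 10⁶ CFU/ml was spread on Sabouraud's dextrose agar. Discs carrying test compound in DMSO were applied, with a DMSO-only disc as negative control. Plates were incubated at 27 °C for 72 h, and the zone of inhibition diameter was measured.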

[3] = system: Bacillus cereus; test: Antimicrobial activity against Bacillus cereus NCIM 2155 after 24 hrs by serial dilution method; assay type: functional; conditions: NCIM 2155, 24 h; method in brief: as §1
[4] = system: Aspergillus fumigatus; test: Antimicrobial activity against Aspergillus fumigatus NCIM 902 at 500 ug/disk after 72 hrs by disk diffusion method; assay type: functional
Method in brief: (§3)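 Disc diffusion on Sabouraud's dextrose agar. 100 µl of fungal suspension at 10⁶ CFU/ml is spread on the plate. Discs carry test compounds at two loadings in DMSO; DMSO alone is the negative control. Clotrimazole disc is the positive reference. Plates are incubated at 27 °C for 72 h, and the zone of inhibition diameter is measured.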

[5] = system: Aspergillus fumigatus; test: Antimicrobial activity against Aspergillus fumigatus NCIM 902 after 72 hrs by serial dilution method; assay type: functional; conditions: NCIM 902, 72 h
Method in brief: (§4)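 MIC by broth dilution in Sabouraud's dextrose broth, only for fungi sensitive in disc diffusion. Two-fold serial dilutions of compounds are made in 1 ml broth per tube, range 3.9 to 1000. Inoculated tubes are incubated at 27 °C for 72 h.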

[6] = system: Rhodotorula mucilaginosa; test: Antimicrobial activity against Rhodotorula rubra NCIM 3174 after 72 hrs by serial dilution method; assay type: functional; conditions: NCIM 3174, 72 h
Method in brief: (§5)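 MIC by broth dilution in Sabouraud's dextrose broth, run only on fungi found sensitive in the disc assay. Twofold serial dilutions were made in 1 ml broth per tube, covering 3.9 to 1000. Inoculated tubes were incubated at 27 °C for 72 h.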

[7] = system: Aliivibrio fischeri; test: Antimicrobial activity against Vibrio fischeri NCIM 2154 at 500 ug/disk after 24 hrs by disk diffusion method; assay type: functional
Method in brief: (§6)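 Disc diffusion. 100 µl of bacterial suspension at 10⁸ CFU/ml was spread on Mueller–Hinton agar. Discs loaded with test compound dissolved in DMSO were placed on the lawn, with a DMSO-only disc as negative control. Plates were incubated at 37 °C for 24 h, and the inhibition zone diameter was measured.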

[8] = system: Aspergillus flavus; test: Antimicrobial activity against Aspergillus flavus NCIM 902 after 72 hrs by serial dilution method; assay type: functional; conditions: NCIM 535, 72 h, in the assay text read “NCIM 535” for “NCIM 902”; method in brief: as §4
[9] = system: Bacillus cereus; test: Antimicrobial activity against Bacillus cereus NCIM 2155 at 1000 ug/disk after 24 hrs by disk diffusion method; assay type: functional; conditions: NCIM 2155, 24 h, read-out: DIZ
Method in brief: (§7)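 Disc diffusion on Mueller–Hinton agar. 100 µl of bacterial suspension at 10⁸ CFU/ml is spread on the plate. Discs carry test compounds at two loadings, dissolved in DMSO; DMSO alone serves as negative control. Ofloxacin disc is the positive reference. Plates are incubated at 37 °C for 24 h, and the inhibition zone diameter is measured.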

[10] = system: Aspergillus niger; test: Antimicrobial activity against Aspergillus niger NCIM 1196 at 500 ug/disk after 72 hrs by disk diffusion method
[11] = system: Bacillus subtilis; test: Antimicrobial activity against Bacillus subtilis NCIM 2063 after 24 hrs by serial dilution method; assay type: functional; conditions: NCIM 2063, 24 h; method in brief: as §1
[12] = system: Aspergillus parasiticus; test: Antimicrobial activity against Aspergillus parasiticus NCIM 904 after 72 hrs by serial dilution method; assay type: functional; conditions: NCIM 904, 72 h; method in brief: as §4
[13] = system: Rhodococcus corynebacterioides; test: Antimicrobial activity against Corynebacterium rubrum NCIM 2252 at 1000 ug/disk after 24 hrs by disk diffusion method; assay type: functional; conditions: Rhodococcoides corynebacterioides; method in brief: as §7
[14] = system: Pseudomonas aeruginosa; test: Antimicrobial activity against Pseudomonas aeruginosa NCIM 2200 at 1000 ug/disk after 24 hrs by disk diffusion method; assay type: functional; method in brief: as §7
[15] = system: Trichoderma viride; test: Antimicrobial activity against Trichoderma viride NCIM 1195 at 1000 ug/disk after 72 hrs by disk diffusion method; assay type: functional; conditions: NCIM 1195, 72 h, read-out: DIZ; method in brief: as §2
[16] = system: Bacillus subtilis; test: Antimicrobial activity against Bacillus subtilis NCIM 2063 at 500 ug/disk after 24 hrs by disk diffusion method; assay type: functional; conditions: NCIM 2063, 24 h, read-out: DIZ; method in brief: as §7
[17] = system: Aspergillus fumigatus; test: Antimicrobial activity against Aspergillus fumigatus NCIM 902 at 1000 ug/disk after 72 hrs by disk diffusion method; assay type: functional; conditions: NCIM 902, 72 h, read-out: DIZ; method in brief: as §3
[18] = system: Rhodococcus corynebacterioides; test: Antimicrobial activity against Corynebacterium rubrum NCIM 2252 at 500 ug/disk after 24 hrs by disk diffusion method; assay type: functional; conditions: Rhodococcoides corynebacterioides; method in brief: as §7
[19] = system: Aspergillus parasiticus; test: Antimicrobial activity against Aspergillus parasiticus NCIM 904 at 500 ug/disk after 72 hrs by disk diffusion method; assay type: functional; conditions: NCIM 904, 72 h, read-out: DIZ; method in brief: as §3
[20] = system: Penicillium chrysogenum; test: Antimicrobial activity against Penicillium chrysogenum NCIM 707 at 1000 ug/disk after 72 hrs by disk diffusion method; assay type: functional; method in brief: as §3
[21] = system: Aspergillus niger; test: Antimicrobial activity against Aspergillus niger NCIM 1196 at 1000 ug/disk after 72 hrs by disk diffusion method
[22] = system: Aliivibrio fischeri; test: Antimicrobial activity against Vibrio fischeri NCIM 2154 at 1000 ug/disk after 24 hrs by disk diffusion method; assay type: functional; method in brief: as §6
[23] = system: Aspergillus flavus; test: Antimicrobial activity against Aspergillus flavus NCIM 902 at 500 ug/disk after 72 hrs by disk diffusion method; assay type: functional; conditions: NCIM 902, 72 h, read-out: DIZ; method in brief: as §3
[24] = system: Lipomyces lipofer; test: Antimicrobial activity against Lipomyces lipofer NCIM 3252 at 500 ug/disk after 72 hrs by disk diffusion method; assay type: functional; method in brief: as §3
[25] = system: Staphylococcus; test: Antimicrobial activity against Staphylococcus albus NCIM 2178 at 500 ug/disk after 24 hrs by disk diffusion method; assay type: functional; method in brief: as §6
[26] = system: Salmonella typhimurium; test: Antimicrobial activity against Salmonella Typhimurium NCIM 2501 at 500 ug/disk after 24 hrs by disk diffusion method; assay type: functional; conditions: Salmonella enterica subsp. enterica serovar Typhimurium; method in brief: as §6
[27] = system: Klebsiella aerogenes; test: Antimicrobial activity against Klebsiella aerogenes NCIM 2239 at 1000 ug/disk after 24 hrs by disk diffusion method; assay type: functional; method in brief: as §7
[28] = system: Aspergillus parasiticus; test: Antimicrobial activity against Aspergillus parasiticus NCIM 904 at 1000 ug/disk after 72 hrs by disk diffusion method; assay type: functional; conditions: NCIM 904, 72 h, read-out: DIZ; method in brief: as §3
[29] = system: Klebsiella aerogenes; test: Antimicrobial activity against Klebsiella aerogenes NCIM 2239 at 500 ug/disk after 24 hrs by disk diffusion method; assay type: functional; method in brief: as §7
[30] = system: Escherichia coli; test: Antimicrobial activity against Escherichia coli NCIM 2065 at 1000 ug/disk after 24 hrs by disk diffusion method; assay type: functional; conditions: NCIM 2065, 24 h, read-out: DIZ; method in brief: as §7
[31] = system: Aspergillus flavus; test: Antimicrobial activity against Aspergillus flavus NCIM 902 at 1000 ug/disk after 72 hrs by disk diffusion method; assay type: functional; conditions: NCIM 902, 72 h, read-out: DIZ; method in brief: as §3
[32] = system: Proteus vulgaris; test: Antimicrobial activity against Proteus vulgaris NCIM 2027 at 1000 ug/disk after 24 hrs by disk diffusion method; assay type: functional; method in brief: as §7
[33] = system: Bacillus cereus; test: Antimicrobial activity against Bacillus cereus NCIM 2155 at 500 ug/disk after 24 hrs by disk diffusion method; assay type: functional; conditions: NCIM 2155, 24 h, read-out: DIZ; method in brief: as §7
[34] = system: Lipomyces lipofer; test: Antimicrobial activity against Lipomyces lipofer NCIM 3252 at 1000 ug/disk after 72 hrs by disk diffusion method; assay type: functional; method in brief: as §3
[35] = system: Trichoderma viride; test: Antimicrobial activity against Trichoderma viride NCIM 1195 after 72 hrs by serial dilution method; assay type: functional; conditions: NCIM 1195, 72 h; method in brief: as §5
[36] = system: Escherichia coli; test: Antimicrobial activity against Escherichia coli NCIM 2065 at 500 ug/disk after 24 hrs by disk diffusion method; assay type: functional; conditions: NCIM 2065, 24 h, read-out: DIZ; method in brief: as §7
[37] = system: Bacillus subtilis; test: Antimicrobial activity against Bacillus subtilis NCIM 2063 at 1000 ug/disk after 24 hrs by disk diffusion method; assay type: functional; conditions: NCIM 2063, 24 h, read-out: DIZ; method in brief: as §7
[38] = system: Rhodotorula mucilaginosa; test: Antimicrobial activity against Rhodotorula rubra NCIM 3174 at 500 ug/disk after 72 hrs by disk diffusion method; assay type: functional; conditions: NCIM 3174, 72 h, read-out: DIZ; method in brief: as §2
[39] = system: Trichoderma viride; test: Antimicrobial activity against Trichoderma viride NCIM 1195 at 500 ug/disk after 72 hrs by disk diffusion method; assay type: functional; conditions: NCIM 1195, 72 h, read-out: DIZ; method in brief: as §2
[40] = system: Staphylococcus; test: Antimicrobial activity against Staphylococcus albus NCIM 2178 at 1000 ug/disk after 24 hrs by disk diffusion method; assay type: functional; method in brief: as §6
[41] = system: Penicillium chrysogenum; test: Antimicrobial activity against Penicillium chrysogenum NCIM 707 at 500 ug/disk after 72 hrs by disk diffusion method; assay type: functional; method in brief: as §3
[42] = system: Salmonella typhimurium; test: Antimicrobial activity against Salmonella Typhimurium NCIM 2501 at 1000 ug/disk after 24 hrs by disk diffusion method; assay type: functional; conditions: Salmonella enterica subsp. enterica serovar Typhimurium; method in brief: as §6
[43] = system: Proteus vulgaris; test: Antimicrobial activity against Proteus vulgaris NCIM 2027 at 500 ug/disk after 24 hrs by disk diffusion method; assay type: functional; method in brief: as §7
[44] = system: Pseudomonas aeruginosa; test: Antimicrobial activity against Pseudomonas aeruginosa NCIM 2200 at 500 ug/disk after 24 hrs by disk diffusion method; assay type: functional; method in brief: as §6

With `O=C1CCCC2=C1C(c1ccccc1)c1ccc3ccccc3c1N2` (centres undefined) the MIC [1] was 125 µg/mL (≈ 384 µM), the zone of inhibition at 1000 µg/disc [2] was 12 mm and the MIC [3] was 125 µg/mL (≈ 384 µM). For the same compound, the “diameter of the inhibition zone (DIZ)” value [4] was “inactive”, the MIC [5] was 62.5 µg/mL (≈ 192 µM) and the MIC [6] was 31.2 µg/mL (≈ 95.9 µM). The “diameter of the inhibition zone (DIZ)” value [7] was “inactive”, the MIC [8] was 62.5 µg/mL (≈ 192 µM) and the zone of inhibition at 1000 µg/disc [9] was 9 mm. The “diameter of the inhibition zone (DIZ)” value [10] was “inactive”, the MIC [11] was 62.5 µg/mL (≈ 192 µM) and the MIC [12] was 62.5 µg/mL (≈ 192 µM). The “diameter of the inhibition zone (DIZ)” value [13] was “inactive”, the “diameter of the inhibition zone (DIZ)” value [14] was “inactive” and the zone of inhibition at 1000 µg/disc [15] was 12 mm. The zone of inhibition at 500 µg/disc [16] was 8 mm, the zone of inhibition at 1000 µg/disc [17] was 11 mm and the “diameter of the inhibition zone (DIZ)” value [18] was “inactive”. The zone of inhibition at 500 µg/disc [19] was 7 mm, the “diameter of the inhibition zone (DIZ)” value [20] was “inactive” and the “diameter of the inhibition zone (DIZ)” value [21] was “inactive”. For the same compound, the “diameter of the inhibition zone (DIZ)” value [22] was “inactive”, the zone of inhibition at 500 µg/disc [23] was 9 mm and the “diameter of the inhibition zone (DIZ)” value [24] was “inactive”. For the same compound, the “diameter of the inhibition zone (DIZ)” value [25] was “inactive”, the “diameter of the inhibition zone (DIZ)” value [26] was “inactive” and the “diameter of the inhibition zone (DIZ)” value [27] was “inactive”. For the same compound, the zone of inhibition at 1000 µg/disc [28] was 9 mm, the “diameter of the inhibition zone (DIZ)” value [29] was “inactive” and the zone of inhibition at 1000 µg/disc [30] was 9 mm. The zone of inhibition at 1000 µg/disc [31] was 10 mm, the “diameter of the inhibition zone (DIZ)” value [32] was “inactive” and the zone of inhibition at 500 µg/disc [33] was 8 mm. The “diameter of the inhibition zone (DIZ)” value [34] was “inactive”, the MIC [35] was 31.2 µg/mL (≈ 95.9 µM) and the zone of inhibition at 500 µg/disc [36] was 8 mm. The zone of inhibition at 1000 µg/disc [37] was 10 mm, the zone of inhibition at 500 µg/disc [38] was 8 mm and the zone of inhibition at 500 µg/disc [39] was 11 mm. For the same compound, the “diameter of the inhibition zone (DIZ)” value [40] was “inactive”, the “diameter of the inhibition zone (DIZ)” value [41] was “inactive” and the “diameter of the inhibition zone (DIZ)” value [42] was “inactive”. For the same compound, the “diameter of the inhibition zone (DIZ)” value [43] was “inactive” and the “diameter of the inhibition zone (DIZ)” value [44] was “inactive”.

Reference: ChEMBL document CHEMBL1138564, “Microwave-induced synthesis and anti-microbial activities of 7,10,11,12-tetrahydrobenzo[c]acridin-8(9H)-one derivatives” (2009)
